Measured values from ChEMBL document CHEMBL3244254, “Hypolipidemic activity of 5-aryl-3-methylvaleric acid derivatives” (J Med Chem, 1977).

Experiments:
[1] = system: Rattus norvegicus; test: Hypolipidemic activity in intact normal CD rat assessed as reduction in serum triglyceride level at 0.45 mmol/kg/day administered through diet for 5 days measured on day 6; assay type: functional
How it was run: (§1)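 Male CD rats, 300–380 g, housed in pairs, 12-h light/dark, free access to food and water. Test agent mixed into ground chow at 0.2%; controls got plain ground chow; 8 rats per group. Body weight and group food intake recorded. Fed 5 days, anesthetized on day 6, blood collected, serum total cholesterol or triglyceride measured. Expressed as % reduction vs concurrent controls, Student's t test p ≤ 0.05.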

[2] = system: Rattus norvegicus; test: Hypolipidemic activity in intact normal CD rat assessed as reduction in serum cholesterol level at 0.45 mmol/kg/day administered through diet for 5 days measured on day 6; assay type: functional; how it was run: as §1
[3] = molecular target: T1, 3-hydroxy-3-methylglutaryl-coenzyme A reductase (Rattus norvegicus, UniProt P51639); test: Inhibition of HMG-coA reductase in CD rat liver microsomal-cytosol fraction assessed as inhibition of nonsaponifiable lipid synthesis using [2-14C]acetate as substrate after 90 mins by scintillation counting analysis
T1 sequence (P51639 whole entry): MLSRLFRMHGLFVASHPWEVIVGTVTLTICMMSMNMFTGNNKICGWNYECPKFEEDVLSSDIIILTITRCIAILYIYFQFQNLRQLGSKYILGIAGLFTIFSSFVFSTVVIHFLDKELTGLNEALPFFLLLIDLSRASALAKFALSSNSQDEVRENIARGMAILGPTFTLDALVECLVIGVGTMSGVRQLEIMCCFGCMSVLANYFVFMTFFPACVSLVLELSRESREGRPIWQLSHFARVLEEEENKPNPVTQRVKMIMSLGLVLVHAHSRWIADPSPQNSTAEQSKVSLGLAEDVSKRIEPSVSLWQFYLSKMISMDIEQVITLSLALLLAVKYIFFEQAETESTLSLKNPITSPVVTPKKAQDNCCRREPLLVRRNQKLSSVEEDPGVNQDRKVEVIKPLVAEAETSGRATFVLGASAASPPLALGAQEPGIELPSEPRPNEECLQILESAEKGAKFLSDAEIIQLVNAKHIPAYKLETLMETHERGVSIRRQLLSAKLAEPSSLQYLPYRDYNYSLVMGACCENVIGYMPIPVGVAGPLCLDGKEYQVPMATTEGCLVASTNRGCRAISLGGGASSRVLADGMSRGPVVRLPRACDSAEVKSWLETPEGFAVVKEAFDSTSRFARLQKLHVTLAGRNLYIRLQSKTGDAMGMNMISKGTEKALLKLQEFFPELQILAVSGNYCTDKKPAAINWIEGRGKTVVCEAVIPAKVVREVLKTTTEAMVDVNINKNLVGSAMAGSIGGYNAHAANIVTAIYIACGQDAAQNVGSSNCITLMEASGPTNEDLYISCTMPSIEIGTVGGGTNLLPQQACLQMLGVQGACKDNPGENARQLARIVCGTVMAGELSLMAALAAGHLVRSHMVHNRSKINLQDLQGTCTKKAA
How it was run: (§2)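 Male CD rats, 150–200 g, housed singly 5 days on chow with 2% DEAE-cellulose, killed by cervical dislocation. Liver microsomal-cytosol fraction as enzyme source, [2-14C]acetate substrate, 90 min at 37 °C. Compounds added in Me2SO, at least four concentrations, duplicates. Lipid extract counted by scintillation (dpm). Heat-inactivated fraction corrects for nonenzymatic incorporation. Fractions are total lipid, nonsaponifiable lipid and fatty acid. IC50 is molar concentration giving 50% inhibition.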

[4] = molecular target: T1, 3-hydroxy-3-methylglutaryl-coenzyme A reductase; test: Inhibition of HMG-coA reductase in CD rat liver microsomal-cytosol fraction assessed as inhibition of total lipid synthesis using [2-14C]acetate as substrate after 90 mins by scintillation counting analysis; how it was run: as §2
[5] = system: Rattus norvegicus; test: Hypolipidemic activity in intact normal CD rat assessed as reduction in serum triglyceride level at 0.40 mmol/kg/day administered through diet for 5 days measured on day 6; assay type: functional; how it was run: as §1
[6] = system: Rattus norvegicus; test: Hypolipidemic activity in intact normal CD rat assessed as reduction in serum cholesterol level at 0.40 mmol/kg/day administered through diet for 5 days measured on day 6; assay type: functional; how it was run: as §1
[7] = system: Rattus norvegicus; test: Hypolipidemic activity in intact normal CD rat assessed as reduction in serum triglyceride level at 0.43 mmol/kg/day administered through diet for 5 days measured on day 6; assay type: functional; how it was run: as §1
[8] = system: Rattus norvegicus; test: Hypolipidemic activity in intact normal CD rat assessed as reduction in serum cholesterol level at 0.43 mmol/kg/day administered through diet for 5 days measured on day 6; assay type: functional; how it was run: as §1
[9] = system: Rattus norvegicus; test: Hypolipidemic activity in intact normal CD rat assessed as reduction in serum cholesterol level at 0.41 mmol/kg/day administered through diet for 5 days measured on day 6; assay type: functional; how it was run: as §1
[10] = system: Rattus norvegicus; test: Hypolipidemic activity in intact normal CD rat assessed as reduction in serum triglyceride level at 0.41 mmol/kg/day administered through diet for 5 days measured on day 6; assay type: functional; how it was run: as §1
[11] = system: Rattus norvegicus; test: Hypolipidemic activity in intact normal CD rat assessed as reduction in serum cholesterol level at 0.42 mmol/kg/day administered through diet for 5 days measured on day 6; assay type: functional; how it was run: as §1
[12] = system: Rattus norvegicus; test: Hypolipidemic activity in intact normal CD rat assessed as reduction in serum triglyceride level at 0.42 mmol/kg/day administered through diet for 5 days measured on day 6; assay type: functional; how it was run: as §1
[13] = system: Rattus norvegicus; test: Hypolipidemic activity in intact normal CD rat assessed as reduction in serum cholesterol level at 0.36 mmol/kg/day administered through diet for 5 days measured on day 6; assay type: functional; how it was run: as §1
[14] = system: Rattus norvegicus; test: Hypolipidemic activity in intact normal CD rat assessed as reduction in serum triglyceride level at 0.36 mmol/kg/day administered through diet for 5 days measured on day 6; assay type: functional; how it was run: as §1
[15] = system: Rattus norvegicus; test: Hypolipidemic activity in intact normal CD rat assessed as reduction in serum cholesterol level at 0.39 mmol/kg/day administered through diet for 5 days measured on day 6; assay type: functional; how it was run: as §1
[16] = system: Rattus norvegicus; test: Hypolipidemic activity in intact normal CD rat assessed as reduction in serum triglyceride level at 0.39 mmol/kg/day administered through diet for 5 days measured on day 6; assay type: functional; how it was run: as §1
[17] = system: Rattus norvegicus; test: Hypolipidemic activity in intact normal CD rat assessed as reduction in serum triglyceride level at 0.38 mmol/kg/day administered through diet for 5 days measured on day 6; assay type: functional; how it was run: as §1
[18] = system: Rattus norvegicus; test: Hypolipidemic activity in intact normal CD rat assessed as reduction in serum cholesterol level at 0.38 mmol/kg/day administered through diet for 5 days measured on day 6; assay type: functional; how it was run: as §1
[19] = system: Rattus norvegicus; test: Hypolipidemic activity in intact normal CD rat assessed as reduction in serum triglyceride level at 0.51 mmol/kg/day administered through diet for 5 days measured on day 6; assay type: functional; how it was run: as §1
[20] = system: Rattus norvegicus; test: Hypolipidemic activity in intact normal CD rat assessed as reduction in serum cholesterol level at 0.51 mmol/kg/day administered through diet for 5 days measured on day 6; assay type: functional; how it was run: as §1

SMILES	IC50 [3]	IC50 [4]	other results
CC(CC(=O)O)CC(=O)c1ccc(Oc2ccccc2)cc1 (stereo unspecified)	290 µM	850 µM	inhibition in vivo at 400 µmol/kg [5]: ≥ 36%; inhibition in vivo at 400 µmol/kg [6]: 16%
CC(CCc1ccc2sc3ccccc3c2c1)CC(=O)O (stereo unspecified)	70 µM	190 µM	inhibition in vivo at 430 µmol/kg [7]: ≥ 36%; inhibition in vivo at 430 µmol/kg [8]: 0%
CC(CC(=O)O)CC(=O)c1ccc(-c2ccccc2)cc1 (stereo unspecified)	70 µM	180 µM	inhibition in vivo at 430 µmol/kg [7]: 16%; inhibition in vivo at 430 µmol/kg [8]: 26%
CC(CC(=O)O)CC(=O)c1ccc2oc3ccccc3c2c1 (stereo unspecified)	110 µM	260 µM	inhibition in vivo at 410 µmol/kg [9]: 0%; inhibition in vivo at 410 µmol/kg [10]: 26%
CC(C)(Oc1ccc(Cl)cc1)C(=O)O	860 µM	630 µM	inhibition in vivo at 510 µmol/kg [19]: 26%; inhibition in vivo at 510 µmol/kg [20]: 26%
CC(CC(=O)O)CC(=O)c1ccc(Sc2ccccc2)cc1 (stereo unspecified)	240 µM	570 µM	inhibition in vivo at 380 µmol/kg [17]: ≥ 36%; inhibition in vivo at 380 µmol/kg [18]: 16%

More lines, in order of falling IC50 [3], values ahead:

IC50 [3]	IC50 [4]	SMILES	other results
360 µM	810 µM	CC(CCc1ccc2oc3ccccc3c2c1)CC(=O)O (stereo unspecified)	inhibition in vivo at 430 µmol/kg [7]: ≥ 36%; inhibition in vivo at 430 µmol/kg [8]: 26%
160 µM	310 µM	CC(CC(=O)O)CC(=O)c1ccc2sc3ccccc3c2c1 (stereo unspecified)	inhibition in vivo at 380 µmol/kg [17]: 26%; inhibition in vivo at 380 µmol/kg [18]: 16%
80 µM	50 µM	CC(CCc1ccc2c(c1)-c1ccccc1S2(=O)=O)CC(=O)O (stereo unspecified)	inhibition in vivo at 360 µmol/kg [13]: 16%; inhibition in vivo at 360 µmol/kg [14]: ≥ 36%
40 µM	70 µM	CC(CCc1ccc(S(=O)(=O)c2ccccc2)cc1)CC(=O)O (stereo unspecified)	inhibition in vivo at 360 µmol/kg [13]: 45%; inhibition in vivo at 360 µmol/kg [14]: 60%
30 µM	60 µM	CC(CC(=O)O)CC(=O)c1ccc2c(c1)CCc1ccccc1-2 (stereo unspecified)	inhibition in vivo at 390 µmol/kg [15]: 0%; inhibition in vivo at 390 µmol/kg [16]: ≥ 36%
20 µM	30 µM	CC(CCc1ccc(Oc2ccccc2)cc1)CC(=O)O (stereo unspecified)	inhibition in vivo at 420 µmol/kg [11]: 26%; inhibition in vivo at 420 µmol/kg [12]: ≥ 36%
20 µM	40 µM	CC(CCc1ccc(Sc2ccccc2)cc1)CC(=O)O (stereo unspecified)	inhibition in vivo at 400 µmol/kg [5]: ≥ 36%; inhibition in vivo at 400 µmol/kg [6]: 26%
2 µM	20 µM	CC(CCc1ccc(-c2ccccc2)cc1)CC(=O)O (stereo unspecified)	inhibition in vivo at 450 µmol/kg [1]: 26%; inhibition in vivo at 450 µmol/kg [2]: 16%
